Test results: article PMC7187372 (Journal of Clinical Pharmacology, 2019)

Legend:
[1] = higher; cited from earlier work
[2] = healthy subjects; cited from earlier work
[3] = cited from earlier work
[4] = cited from earlier work; remark: listed apart in the source
[5] = cited from earlier work; remark: listed apart in the source
[6] = Simulation of steady-state exposure; parameters: species or system human
[7] = cited from earlier work; remark: listed apart in the source
[8] = Ketoconazole; assay type: in vivo, human; conditions: glasdegib 200-mg single dose, ketoconazole 400 mg daily, healthy subjects
[9] = Population pharmacokinetic analysis; assay type: in vivo, human
Method in brief: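 Single-dose intensive plasma sampling to 120 h (B1371001) or 24 h (B1371002), sparse in B1371003; multiple-dose intensive in all. HPLC–MS/MS assay, LLOQ 0.200 ng/mL. SAEM/IMP estimation; proportional residual error on log concentrations; missing covariates imputed as population median.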

[10] = Healthy volunteer population PK model; assay type: in vivo, human
Method in brief: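 Model built from noncancer subjects in studies B1371010 and B1371014 (n = 49; 1937 plasma concentrations). Structure: 2-compartment, first-order absorption and elimination, allometric body-weight scaling. Estimation by FOCEI. Food entered empirically as a linear covariate on ka. Residual error was proportional across all subjects. Intersubject variability is reported as CV (%).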

[11] = tested on: Hedgehog pathway marker glioma‐associated oncogene homolog 1 (GLI1); conditions: plasma exposures at doses ≥100 mg QD; cited from earlier work
[12] = cited from earlier work; remark: listed apart in the source
[13] = glasdegib 200-mg single dose, ketoconazole 400 mg daily, healthy subjects
[14] = bootstrap median, 1000 resampled data sets
[15] = healthy volunteer model vs final model, higher
[16] = healthy volunteer model, n = 49, FOCEI

Cc1c(C(=O)Nc2ccc(N3C[C@@H](C)O[C@@H](C)C3)nc2)cccc1-c1ccc(OC(F)(F)F)cc1 [sonidegib, Sonidegib]
Clearance in healthy subjects relative to patients with cancer [1]: 3 fold

CN1CC[C@@H](NC(=O)Nc2ccc(C#N)cc2)C[C@@H]1c1nc2ccccc2[nH]1 [glasdegib, Glasdegib]
Effect of high-fat meal or proton pump inhibitors on PK [2]: not affected in a clinically relevant manner | Plasma exposures with a strong CYP3A inhibitor [3]: increased | Increase in AUC extrapolated to infinity with ketoconazole vs glasdegib alone [3, 13]: 140% | Increase in maximum plasma concentration with ketoconazole vs glasdegib alone [3, 13]: 40% | Absolute oral bioavailability [4]: 77.12% | Dose proportionality of plasma exposure ([5]; 5-600 mg QD, single and multiple daily dosing): dose‐proportional increase in plasma exposure | Maximum tolerated dose (MTD) ([5]; oral, patients): 400 mg QD | Exposure increase from CL/F reduction ([6]; 10th percentile baseline body weight vs 70 kg): ~1.1 fold | Simulated fold change in steady-state maximum concentration and area under the curve ([6]; 90th percentile baseline body weight): ~0.75 | Exposure increase from CL/F reduction ([6]; 90th percentile baseline bone marrow blasts): ~1.1 fold | Increase in area under the curve ([6]; strong CYP3A inhibitors): ~1.4 fold | Plasma exposures with a strong CYP3A4 inducer [7]: decreased | Decrease in CL/F with ketoconazole [8]: 58% | Residual error, proportional error, Hematologic ([9]; bootstrap median): 65.7% | Residual error, proportional error, Solid tumors ([9]; bootstrap median): 59.3% | CL/F [9, 14]: 6.23 L/h | Q/F [9, 14]: 1.58 L/h | Vc/F [9, 14]: 3.52 L | Vp/F [9, 14]: 296.04 L | ka [9, 14]: 0.06 hour^–1 | θBPBL [9, 14]: –0.004 | θCYPmod [9, 14]: –0.18 | θCYPstrong [9, 14]: –0.31 | θWNCL [9, 14]: 0.41 | θsolid on Q/F [9, 14]: –0.69 | θsolid on Vp/F [9, 14]: –0.81 | Effect of age, sex, race and hepatic function on glasdegib PK parameters ([9]; covariate analysis): not found to be significant covariates | Residual error, proportional error, Hematologic ([9]; final model estimate): 65.8% | Residual error, proportional error, Solid tumors ([9]; final model estimate): 59.5% | Change in CL/F per 1% change in baseline percentage bone marrow blasts ([9]; from population median 38.2%, CL/F decreases as blasts increase): 0.4% | Intersubject variability CL/F ([10]; healthy volunteer model): 19.6% (5.8%) | Intersubject variability Vc/F ([10]; healthy volunteer model): 11.0% (52.0%) | Intersubject variability ka ([10]; healthy volunteer model): 53.4% (10.6%) | CL/F in healthy subjects relative to patients with cancer [10, 15]: > 1.6 fold | ka in healthy subjects relative to patients with cancer [10, 15]: over 13 fold | Residual error, proportional error ([10]; healthy volunteer model, all subjects): 58.6% | CL/F [10, 16]: 10.1 (4.1%) L/h | Q/F [10, 16]: 1.92 (11.4%) L/h | Vc/F [10, 16]: 112 (4.1%) L | Vp/F [10, 16]: 53.5 (6.9%) L | ka [10, 16]: 0.79 (8.9%) hour^–1 | Intersubject variability Q/F ([10]; healthy volunteer model, FIXED): 3.2% FIXED | Intersubject variability Vp/F ([10]; healthy volunteer model, FIXED): 3.2% FIXED | Downregulation of GLI1 [11]: robust and consistent | Radiolabeled dose recovered in feces (mean) ([12]; 100 mg dose): 41.7% | Radiolabeled dose recovered in urine (mean) ([12]; 100 mg dose): 48.9% | Renal contribution to elimination [12]: around 17% | Unchanged glasdegib recovered in feces ([12]; of the 100 mg dose): 19.5% | Unchanged glasdegib recovered in urine ([12]; of the 100 mg dose): 17.2%
